Usually MIC stands for the least concentration at which growth counts as inhibited. The term IC50 denotes the concentration that inhibits the measured activity by half.

From ChEMBL document CHEMBL3588807, “Cytotoxic Indolocarbazoles from Actinomadura melliaura ATCC 39691” (J Nat Prod, 2015) come the findings set out here.

Experiment [1] relates to Micrococcus luteus. Nature of the experiment: Antimicrobial activity against Micrococcus luteus NRRL B-287 assessed as inhibition of microbial growth up to 60 uM incubated for 16 to 48 hrs. The class given is functional, organism-based. The method, boiled down:
(§1)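 MIC determined in triplicate against bacterial and yeast strains. Bacterial MICs were read after 16–48 h of incubation and the Saccharomyces cerevisiae MIC after 24 h. Procedure otherwise follows an earlier report.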

For experiment [2], the system named is Salmonella enterica. Nature of the experiment: Antimicrobial activity against Salmonella enterica ATCC 10708 assessed as inhibition of microbial growth up to 60 uM incubated for 16 to 48 hrs. The class given is functional, organism-based. The method in brief: as §1
The subject of experiment [3] is Saccharomyces cerevisiae. The experiment in a line: Antimicrobial activity against Saccharomyces cerevisiae ATCC 204508 assessed as inhibition of microbial growth up to 60 uM incubated for 24 hrs. The class given is functional, organism-based. The method in brief:
as §1

For experiment [4], the system named is A549. Nature of the experiment: Cytotoxic activity against human A549 cells assessed as cell viability at 10 uM incubated for 72 hrs. As to conditions: A549, 72 h, read-out: Activity. The class given is functional. The method, boiled down:
(§2)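 Single-dose viability screen at 10 μM, run in triplicate, on human cancer cell lines.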

Experiment [5] can be described thus: Cytotoxic activity against human U118MG cells assessed as cell viability at 10 uM incubated for 72 hrs. The class given is functional. The settings on record: U-118-MG, read-out: Activity. The method, boiled down: as §2
The test system of experiment [6] is Mycolicibacterium smegmatis. The experiment in a line: Antimicrobial activity against Mycobacterium smegmatis ATCC 14468 assessed as inhibition of microbial growth up to 120 uM incubated for 16 to 48 hrs. The class given is functional, organism-based. The method in brief:
as §1

Experiment [7] concerns PC-3. The experiment in a line: Cytotoxic activity against human PC3 cells assessed as cell viability at 10 uM incubated for 72 hrs. It is filed as functional. The settings on record: PC-3, 72 h, read-out: Activity. The method, boiled down:
as §2

Experiment [8] has as its system Staphylococcus aureus. The experiment in a line: Antimicrobial activity against Staphylococcus aureus ATCC 6538 assessed as inhibition of microbial growth up to 60 uM incubated for 16 to 48 hrs. The class given is functional, organism-based. The method, boiled down: as §1
The test system of experiment [9] is Escherichia coli. The experiment in a line: Antimicrobial activity against Escherichia coli NRRL B-3708 assessed as inhibition of microbial growth up to 60 uM incubated for 16 to 48 hrs. It is filed as functional, organism-based. The method, boiled down:
as §1

For experiment [10], the system named is Micrococcus luteus. Nature of the experiment: Antimicrobial activity against Micrococcus luteus NRRL B-287 assessed as inhibition of microbial growth incubated for 16 to 48 hrs. It is filed as functional. The method, boiled down: as §1
Experiment [11] relates to Mycolicibacterium smegmatis. The experiment in a line: Antimicrobial activity against Mycobacterium smegmatis ATCC 14468 assessed as inhibition of microbial growth incubated for 16 to 48 hrs. The class given is functional. The method in brief: as §1
In experiment [12] the test system is Staphylococcus aureus. Nature of the experiment: Antimicrobial activity against Staphylococcus aureus ATCC 6538 assessed as inhibition of microbial growth incubated for 16 to 48 hrs. It is filed as functional. The method in brief:
as §1

In experiment [13] the test system is Saccharomyces cerevisiae. The experiment in a line: Antimicrobial activity against Saccharomyces cerevisiae ATCC 204508 assessed as inhibition of microbial growth incubated for 24 hrs. As to conditions: ATCC 204508, 24 h. It is filed as functional. The method in brief:
as §1

Experiment [14] is described as follows: Cytotoxic activity against human U118MG cells assessed as reduction in cell viability incubated for 72 hrs. The class given is functional, cell-based. The settings on record: U-118-MG. The method in brief: (§3)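 IC50 determined from viability over 0.03 to 100 000 nM, run in triplicate, on human cancer cell lines.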
Experiment [15] deals with A549. The experiment in a line: Cytotoxic activity against human A549 cells assessed as reduction in cell viability incubated for 72 hrs. As to conditions: A549, 72 h. It is filed as functional, cell-based. The method in brief: as §3
Experiment [16] relates to PC-3. The experiment in a line: Cytotoxic activity against human PC3 cells assessed as reduction in cell viability incubated for 72 hrs. The class given is functional, cell-based. As to conditions: PC-3, 72 h. The method, boiled down: as §3

The source made the active and inactive calls. The calls are words filed in the database; no cut-off is given here.

Turning to `O=C1NC(=O)c2c1c1c3ccccc3[nH]c1c1c2c2ccccc2n1[C@@H]1O[C@H](CO)[C@@H](O)[C@H](O)[C@H]1O`, the “growth inhibition (GI)” value in experiment [1], in experiment [2], in experiment [3], in [6], in experiment [8] and in experiment [9] was “inactive” each time. Also, the viability at 10 µM stood at 32.6% in experiment [4], 53.6% in experiment [5] and 47.7% in experiment [7].
`CO[C@H]1[C@H](O)[C@@H](O)[C@H](n2c3ccccc3c3c4c(c5c6ccccc6[nH]c5c32)C(=O)N(C)C4=O)O[C@@H]1CO`: the MIC is 15 µM in experiment [10], over 120 µM in [11], 7.5 µM in [12] and over 60 µM in experiment [13]. Further, the “growth inhibition (GI)” value in experiment [2] and in [9] was “inactive” each time. Further, the viability at 10 µM was 96.6% in [4], 61% in experiment [5] and 98.3% in experiment [7].
On to `CO[C@H]1[C@H](O)[C@@H](O)[C@H](n2c3c(Cl)cccc3c3c4c(c5c6ccccc6[nH]c5c32)C(=O)N(C)C4=O)O[C@@H]1CO`, for which the “growth inhibition (GI)” value in experiment [1], in experiment [2], in [3], in experiment [6], in [8] and in [9] was “inactive” in each case. The viability at 10 µM came out at 47.4% in experiment [4], 40.5% in experiment [5] and 69% in [7].
As to `CN1C(=O)c2c(c3c4cccc(Cl)c4[nH]c3c3[nH]c4ccccc4c23)C1=O`, the “growth inhibition (GI)” value in experiment [1], in [2], in experiment [3], in [6], in experiment [8] and in [9] was “inactive” in each case. Besides, the values for the viability at 10 µM in experiment [4], in experiment [5] and in experiment [7] were 164%, 186% and 155%, respectively.
For `CN[C@H]1CO[C@@H](OC[C@H]2O[C@@H](n3c4c(Cl)cccc4c4c5c(c6c7ccccc7[nH]c6c43)C(=O)NC5=O)[C@H](O)[C@@H](O)[C@@H]2OC)C[C@@H]1O`, the MIC in [10] was 7.5 µM; in experiment [11], 120 µM; in [12] it was 7.5 µM; in experiment [13], over 60 µM. The figures for the IC50 in [14], in experiment [15] and in experiment [16] were 47.3 nM, 69.6 nM and 45.8 nM, respectively. Further, the “growth inhibition (GI)” value in [2] and in experiment [9] was “inactive” throughout. In addition, the viability at 10 µM in [4] worked out at 19.9%; in [5] it was 31.3%; in [7], 39%.
As to `CN[C@H]1CO[C@@H](OC[C@H]2O[C@@H](n3c4c(Cl)cccc4c4c5c(c6c7ccccc7[nH]c6c43)C(=O)N(C)C5=O)[C@H](O)[C@@H](O)[C@@H]2OC)C[C@@H]1O`, the MIC was determined as 7.5 µM in experiment [10], 60 µM in experiment [11], 1 µM in experiment [12] and 7.5 µM in experiment [13]. The IC50 in [14] came to 56.8 nM; in experiment [15], 76.4 nM; in [16], 106 nM. The “growth inhibition (GI)” value in [2] and in experiment [9] was “inactive” in each case. For the same compound, the viability at 10 µM in experiment [4] is 10.5%; in experiment [5] it was 20.8%; in experiment [7] it was 27%.
For `CN[C@H]1CO[C@@H](OC[C@H]2O[C@@H](n3c4ccccc4c4c5c(c6c7ccccc7[nH]c6c43)C(=O)N(C)C5=O)[C@H](O)[C@@H](O)[C@@H]2OC)C[C@@H]1O`, the MIC in experiment [10] is 7.5 µM; in [11], 120 µM; in experiment [12] it was 7.5 µM; in experiment [13] it was over 60 µM. Besides, the “growth inhibition (GI)” value in experiment [2] and in [9] was “inactive” in each case. Further, the viability at 10 µM turned out to be 16.6% in experiment [4], 29.4% in experiment [5] and 36.4% in [7].
